Read-outs that look alike come from different tables or passages of the source.
Columns and labels:
K-562 = assay: MTT anti-proliferative assay; assay type: cell-based, human; details: read-out: IC50 ± SD, K-562
KG-1a = assay: MTT anti-proliferative assay; assay type: cell-based, human; details: read-out: IC50 ± SD, KG-1a
Jurkat = assay: MTT anti-proliferative assay; assay type: cell-based, human; details: read-out: IC50 ± SD, Jurkat
STAT3 = STAT3 activation assay; assay type: cell-based, human; details: K-562 cells, 10 μM, 24 h, nuclear extracts
Outline: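 K562 cells seeded overnight in 10 cm plates, then given vehicle, test compound (10 μM) or WP1066 (positive control) for 24 h. Nuclear fractions extracted by kit. STAT3 activation measured in nuclear extracts by TransAM STAT3 ELISA per manufacturer. Mean ± SD of three independent experiments, each in triplicate.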

IL-6 = IL-6 ELISA in K-562 cells; assay type: cell-based, human; details: Homo sapiens, K562, 24 h, read-out: IL-6 protein levels (% of control)
Outline: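 K-562 cells exposed 24 h to vehicle (DMSO), test compound at 10 μM or dexamethasone (positive control). IL-6 secreted into cell-free supernatant quantified by human IL-6 ELISA kit. Expressed as % of vehicle control, mean ± SD of three independent experiments, each in triplicate. Time course: in 12-well plates, medium changed when compound (10 μM) added, and media sampled at 0, 1, 4, 8, 12, 24, 48 h.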

c-Src = c-Src (Homo sapiens, UniProt P12931); assay: Src kinase assay; assay type: biochemical
EGFR = EGFR (Homo sapiens, UniProt P00533); assay: EGFR kinase assay; assay type: biochemical
RPMI-8226 cell line = assay: NCI in vitro one dose anticancer assay; assay type: cell-based; details: Homo sapiens, RPMI-8226, 48 h, read-out: % growth inhibition
Outline: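 NCI protocol. Test compound added once at 10−5 M to ~60 human tumour lines from nine subpanels. Incubated 48 h at 37 °C, 5% CO2, 95% air, 100% relative humidity. Endpoint by sulforhodamine B protein staining with spectrophotometric absorbance. Growth of treated cells reported as percent of untreated cells.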

[1] = read-out: Src (IC50 μM), PGT substrate, ATP 50 μM
[2] = read-out: EGFR (IC50 μM), PGT substrate, ATP 50 μM

Sequence of EGFR (P00533 25-1210): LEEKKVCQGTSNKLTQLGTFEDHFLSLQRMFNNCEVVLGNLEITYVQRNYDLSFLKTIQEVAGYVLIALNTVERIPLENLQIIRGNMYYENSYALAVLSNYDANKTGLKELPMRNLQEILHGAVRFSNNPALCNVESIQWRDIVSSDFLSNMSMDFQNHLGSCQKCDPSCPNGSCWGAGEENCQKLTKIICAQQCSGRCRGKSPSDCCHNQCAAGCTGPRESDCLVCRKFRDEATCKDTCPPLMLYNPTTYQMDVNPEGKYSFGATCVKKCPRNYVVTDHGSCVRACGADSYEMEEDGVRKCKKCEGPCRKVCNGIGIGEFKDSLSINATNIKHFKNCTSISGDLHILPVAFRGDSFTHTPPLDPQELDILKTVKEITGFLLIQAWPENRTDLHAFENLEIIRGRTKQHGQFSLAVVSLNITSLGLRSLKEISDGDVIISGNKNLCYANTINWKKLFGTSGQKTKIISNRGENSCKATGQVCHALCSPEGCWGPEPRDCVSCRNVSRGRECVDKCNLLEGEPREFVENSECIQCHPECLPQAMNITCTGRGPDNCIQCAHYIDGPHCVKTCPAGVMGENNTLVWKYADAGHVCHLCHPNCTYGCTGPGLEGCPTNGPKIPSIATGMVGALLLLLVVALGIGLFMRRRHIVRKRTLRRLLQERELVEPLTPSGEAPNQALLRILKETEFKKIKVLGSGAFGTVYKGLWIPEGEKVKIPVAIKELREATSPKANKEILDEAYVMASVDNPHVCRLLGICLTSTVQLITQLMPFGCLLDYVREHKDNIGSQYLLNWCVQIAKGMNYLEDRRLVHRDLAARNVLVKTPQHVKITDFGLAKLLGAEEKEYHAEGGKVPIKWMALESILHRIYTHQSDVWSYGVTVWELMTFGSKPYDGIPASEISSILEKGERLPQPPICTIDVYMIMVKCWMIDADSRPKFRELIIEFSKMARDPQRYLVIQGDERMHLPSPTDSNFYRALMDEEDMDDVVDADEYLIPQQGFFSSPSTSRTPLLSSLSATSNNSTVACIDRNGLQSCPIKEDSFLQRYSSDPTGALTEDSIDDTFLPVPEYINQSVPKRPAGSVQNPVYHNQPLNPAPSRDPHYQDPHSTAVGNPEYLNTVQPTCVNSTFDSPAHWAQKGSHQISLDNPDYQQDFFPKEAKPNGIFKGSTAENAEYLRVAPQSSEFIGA
Sequence of c-Src (P12931 whole entry): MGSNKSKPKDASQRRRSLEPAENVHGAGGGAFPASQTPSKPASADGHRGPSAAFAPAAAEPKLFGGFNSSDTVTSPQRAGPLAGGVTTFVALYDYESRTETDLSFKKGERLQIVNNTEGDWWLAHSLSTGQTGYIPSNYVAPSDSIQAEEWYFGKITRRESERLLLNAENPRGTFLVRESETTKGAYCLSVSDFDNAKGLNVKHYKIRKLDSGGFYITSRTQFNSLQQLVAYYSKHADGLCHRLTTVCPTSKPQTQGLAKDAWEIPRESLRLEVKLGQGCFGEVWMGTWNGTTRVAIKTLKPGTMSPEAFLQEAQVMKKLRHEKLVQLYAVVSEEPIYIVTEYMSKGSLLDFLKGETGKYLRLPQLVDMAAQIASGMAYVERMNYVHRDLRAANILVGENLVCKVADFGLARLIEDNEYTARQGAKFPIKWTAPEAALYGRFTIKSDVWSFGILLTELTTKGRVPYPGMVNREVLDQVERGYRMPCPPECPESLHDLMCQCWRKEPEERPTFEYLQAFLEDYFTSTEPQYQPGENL

SMILES	IC50 (K-562; MTT, 24 h treatment)	IC50 (KG-1a; MTT, 24 h treatment)	IC50 (Jurkat; MTT, 24 h treatment)	inhibition of STAT3 activation (STAT3)	IC50 (K-562; Homo sapiens, K562, 24 h)	IC50 (KG-1a; Homo sapiens, KG-1a, 24 h)	activity at 10 µM (IL-6)	IC50 (Jurkat; Homo sapiens, Jurkat, 24 h)	IC50 (c-Src)	IC50 (EGFR)	IC50 (c-Src; [1])	IC50 (EGFR; [2])	inhibition at 10 µM (RPMI-8226 cell line)
N.N.[Cl][Pt][Cl] [Cisplatin, reference compound]	3.21 ± 0.45 µM	12.2 ± 3.41 µM	15.1 ± 1.35 µM										
O=C(CSc1nnc(-c2ccccc2)o1)Nc1ccc(C(=O)C=Cc2ccc(Cl)cc2)cc1 [Compound 8b, N-(4-(3-(4-Chlorophenyl)acryloyl)phenyl)-2-((5-phenyl-1,3,4-oxadiazol-2-yl)thio)acetamide]				moderate activities	75.4 ± 4.61 µM	82.2 ± 4.56 µM	30 to 75%	78.7 ± 2.13 µM	44.1 ± 3.5 µM	35.1 ± 1.36 µM			
COc1ccc(C=CC(=O)c2ccc(NC(=O)CSc3nnc(-c4ccccc4)o3)cc2)cc1OC [Compound 8c, N-(4-(3-(3,4-Dimethoxyphenyl)acryloyl)phenyl)-2-((5-phenyl-1,3,4-oxadiazol-2-yl)thio)acetamide]					69.5 ± 5.15 µM	95.2 ± 3.88 µM	82 to 98%	75.2 ± 1.25 µM	57.3 ± 2.4 µM	64.3 ± 3.56 µM			
COc1cc(C=CC(=O)c2ccc(NC(=O)CSc3nnc(-c4ccccc4)o3)cc2)cc(OC)c1OC [Compound 8d, N-(4-(3-(3.4.5-Trimethoxyphenyl)acryloyl)phenyl)-2-((5-phenyl-1,3,4-oxadiazol-2-yl)thio)acetamide]	22.8 ± 1.32 µM	31.3 ± 1.05 µM	28.3 ± 0.62 µM								13.4 ± 1.6 µM	11.2 ± 1.25 µM	
O=C(CSc1nnc(-c2ccc(Cl)cc2)o1)Nc1ccc(C(=O)C=Cc2ccc(Cl)cc2)cc1 [Compound 8f, 2-((5-(4-Chlorophenyl)-1,3,4-oxadiazol-2-yl)thio)-N-(4-(3-(4-chloro-phenyl)acryloyl)phenyl)acetamide]					82.3 ± 3.08 µM	91.5 ± 4.15 µM	82 to 98%	88.6 ± 1.35 µM	50.3 ± 3.5 µM	64.7 ± 3.65 µM			
COc1ccc(C=CC(=O)c2ccc(NC(=O)CSc3nnc(-c4ccc(Cl)cc4)o3)cc2)cc1 [Compound 8g, 2-(5-(4-Chlorophenyl)-1,3,4-oxadiazol-2-ylthio)-N-(4-(3-(4-methoxy-phenyl)acryloyl)phenyl)acetamide]					13.1 ± 1.65 µM	55.6 ± 1.34 µM		41.2 ± 0.91 µM	22.1 ± 2.15 µM	12.7 ± 1.25 µM			
COc1ccc(C=CC(=O)c2ccc(NC(=O)CSc3nnc(-c4ccc(Cl)cc4)o3)cc2)cc1OC [Compound 8h, 2-(5-(4-Chlorophenyl)-1,3,4-oxadiazol-2-ylthio)-N-(4-(3-(3,4-dimethoxy-phenyl)acryloyl)phenyl)acetamide]					72.1 ± 3.32 µM	84.6 ± 5.21 µM		78.1 ± 2.1 µM	41.4 ± 4.5 µM	30.2 ± 2.35 µM			
COc1cc(C=CC(=O)c2ccc(NC(=O)CSc3nnc(-c4ccc(Cl)cc4)o3)cc2)cc(OC)c1OC [Compound 8i, 2-(5-(4-Chlorophenyl)-1,3,4-oxadiazol-2-ylthio)-N-(4-(3-(3,4,5-trimethoxyphenyl)acryloyl)phenyl)acetamide]					55.3 ± 4.89 µM	79 ± 3.02 µM		62.6 ± 1.37 µM	43.7 ± 3.5 µM	29.3 ± 3.65 µM			
COc1ccc(-c2nnc(SCC(=O)Nc3ccc(C(=O)C=Cc4ccccc4)cc3)o2)cc1 [Compound 8j, 2-(5-(4-Methoxyphenyl)-1,3,4-oxadiazol-2-ylthio)-N-(4-(3-phenylacryloyl)phenyl)acetamide]					22.6 ± 2.34 µM	25.2 ± 0.48 µM		31.1 ± 0.46 µM	25.3 ± 1.56 µM	11.5 ± 1.24 µM			31.3 to 144%
COc1ccc(-c2nnc(SCC(=O)Nc3ccc(C(=O)C=Cc4ccc(Cl)cc4)cc3)o2)cc1 [Compound 8k, 2-(5-(4-Methoxyphenyl)-1,3,4-oxadiazol-2-ylthio)-N-(4-(3-(4-chloro-phenyl)acryloyl)phenyl)acetamide]					58.4 ± 3.75 µM	71.1 ± 1.22 µM		62.7 ± 2.71 µM	33.6 ± 2.35 µM	18.3 ± 2.35 µM			
COc1ccc(/C=C/C(=O)c2ccc(NC(=O)CSc3nnc(-c4ccc(OC)cc4)o3)cc2)cc1 [Compound 8l, 2-(5-(4-Methoxyphenyl)-1,3,4-oxadiazol-2-ylthio)-N-(4-((E)-3-(4-methoxyphenyl)acryloyl)phenyl)acetamide]					35.2 ± 2.05 µM	38.3 ± 2.45 µM		33.3 ± 1.22 µM	25 ± 3.46 µM	12.3 ± 1.35 µM			
COc1ccc(-c2nnc(SCC(=O)Nc3ccc(C(=O)C=Cc4ccc(OC)c(OC)c4)cc3)o2)cc1 [Compound 8m]	23.1 ± 0.28 µM	31.5 ± 0.42 µM	28.4 ± 0.85 µM								12.5 ± 0.3 µM	10.2 ± 0.36 µM	
COc1ccc(-c2nnc(SCC(=O)Nc3ccc(C(=O)C=Cc4ccccc4)cc3)o2)cc1OC [Compound 8o, N-(4-Cinnamoylphenyl)-2-((5-(3,4-dimethoxyphenyl)-1,3,4-oxadiazol-2-yl)thio)acetamide]					58.4 ± 5.45 µM	65.6 ± 2.31 µM	82 to 98%	94.1 ± 5.31 µM	51.2 ± 5.6 µM	71.1 ± 3.25 µM			
COc1ccc(C=CC(=O)c2ccc(NC(=O)CSc3nnc(-c4ccc(OC)c(OC)c4)o3)cc2)cc1 [Compound 8q, 2-((5-(3,4-Dimethoxyphenyl)-1,3,4-oxadiazol-2-yl)thio)-N-(4-(3-(4-methoxyphenyl)acryloyl)phenyl)acetamide]				moderate activities	40.2 ± 2.82 µM	45.3 ± 2.31 µM	30 to 75%	31.9 ± 1.3 µM	29.5 ± 1.23 µM	11.4 ± 1.54 µM			
COc1ccc(C=CC(=O)c2ccc(NC(=O)CSc3nnc(-c4ccc(OC)c(OC)c4)o3)cc2)cc1OC [Compound 8r, 2-((5-(3,4-Dimethoxyphenyl)-1,3,4-oxadiazol-2-yl)thio)-N-(4-(3-(3,4-di-methoxyphenyl)acryloyl)phenyl)acetamide]					> 100 µM	93.1 ± 1.14 µM	82 to 98%	> 100 µM	76.2 ± 3.65 µM	63.3 ± 2.36 µM			
COc1cc(-c2nnc(SCC(=O)Nc3ccc(C(=O)C=Cc4ccccc4)cc3)o2)cc(OC)c1OC [Compound 8t, N-(4-Cinnamoylphenyl)-2-((5-(3,4,5-trimethoxyphenyl)-1,3,4-oxadiazol-2-yl)thio)acetamide]					73.2 ± 3.72 µM	84.6 ± 1.28 µM	30 to 75%	76.4 ± 1.31 µM	40.2 ± 1.34 µM	22.3 ± 2.35 µM			
COc1cc(-c2nnc(SCC(=O)Nc3ccc(C(=O)C=Cc4ccc(Cl)cc4)cc3)o2)cc(OC)c1OC [Compound 8u, N-(4-(3-(4-Chlorophenyl)acryloyl)phenyl)-2-((5-(3,4,5-trimethoxy-phenyl)-1,3,4-oxadiazol-2-yl)thio)acetamide]					84.2 ± 4.36 µM	95.7 ± 2.48 µM	82 to 98%	> 100 µM	53.1 ± 5.6 µM	55.4 ± 4.35 µM			
COc1ccc(C=CC(=O)c2ccc(NC(=O)CSc3nnc(-c4cc(OC)c(OC)c(OC)c4)o3)cc2)cc1OC [Compound 8w, N-(4-(3-(3,4-Dimethoxyphenyl)acryloyl)phenyl)-2-((5-(3,4,5-trimethoxyphenyl)-1,3,4-oxadiazol-2-yl)thio)acetamide]					90.3 ± 2.91 µM	> 100 µM	82 to 98%	> 100 µM	60.3 ± 2.5 µM	48.3 ± 2.36 µM			

Reference: paper PMC6923798 (Bioorganic chemistry, 2018)
